Among the data in ChEMBL document CHEMBL1250553, “Synthesis, cytotoxicity and liposome preparation of 28-acetylenic betulin derivatives” (Bioorg Med Chem, 2010) are inhibition, Activity and IC50 values, retold here.

The test system of assay [1] is A549. Kind of assay: Cytotoxicity against human A549 cells at 30 uM after 96 hrs by sulforhodamine B assay. It counts as functional, cell-based. The procedure, abridged: (§1)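 Growth inhibition at the highest tested concentration, 30 µM, after 96 h exposure in 96-well plates. Read by SRB staining as % viable cells relative to untreated controls, from at least three independent experiments.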
A general note: In SRB staining, fixed cells bind dye roughly in proportion to their protein.

For the next assay, the species on record is Homo sapiens. Kind of assay: Cytotoxicity against human liposarcoma cells at 30 uM after 96 hrs by sulforhodamine B assay. It counts as functional, cell-based. The gist of the method: as §1
Assay [2] deals with 8505C. Kind of assay: Cytotoxicity against human 8505C cells at 30 uM after 96 hrs by sulforhodamine B assay. It counts as functional, cell-based. The procedure, abridged: as §1
The subject of assay [3] is DLD-1. As to the kind of experiment: Cytotoxicity against human DLD1 cells at 30 uM after 96 hrs by sulforhodamine B assay. The assay is classed as functional, cell-based. The procedure, abridged: as §1
The subject of assay [4] is MCF7. Kind of assay: Cytotoxicity against human MCF7 cells at 30 uM after 96 hrs by sulforhodamine B assay. The assay is classed as functional, cell-based. The gist of the method:
as §1

A further assay deals with A253. As to the kind of experiment: Cytotoxicity against human A253 cells at 30 uM after 96 hrs by sulforhodamine B assay. It counts as functional, cell-based. The procedure, abridged: as §1
The test system of assay [5] is FaDu. As to the kind of experiment: Cytotoxicity against human FADU cells at 30 uM after 96 hrs by sulforhodamine B assay. The assay is classed as functional, cell-based. The gist of the method: as §1
In assay [6] the test system is HCT-116. As to the kind of experiment: Cytotoxicity against human HCT116 cells at 30 uM after 96 hrs by sulforhodamine B assay. The assay is classed as functional, cell-based. The gist of the method: as §1
In assay [7] the test system is SW480. Kind of assay: Cytotoxicity against human SW480 cells at 30 uM after 96 hrs by sulforhodamine B assay. It counts as functional, cell-based. The gist of the method:
as §1

Assay [8] relates to A-431. Kind of assay: Cytotoxicity against human A431 cells at 30 uM after 96 hrs by sulforhodamine B assay. It counts as functional, cell-based. The gist of the method: as §1
For assay [9], the system named is A2780. Kind of assay: Cytotoxicity against human A2780 cells at 30 uM after 96 hrs by sulforhodamine B assay. It counts as functional, cell-based. The procedure, abridged:
as §1

The next assay deals with 518A2. As to the kind of experiment: Cytotoxicity against human 518A2 cells at 30 uM after 96 hrs by sulforhodamine B assay. The assay is classed as functional, cell-based. The procedure, abridged:
as §1

For assay [10], the system named is HT-29. As to the kind of experiment: Cytotoxicity against human HT-29 cells at 30 uM after 96 hrs by sulforhodamine B assay. It counts as functional, cell-based. The procedure, abridged: as §1
Assay [11] relates to HCT-8. Kind of assay: Cytotoxicity against human HCT8 cells at 30 uM after 96 hrs by sulforhodamine B assay. It counts as functional, cell-based. The procedure, abridged: as §1
Assay [12] concerns SW-1736. Kind of assay: Cytotoxicity against human SW1736 cells at 30 uM after 96 hrs by sulforhodamine B assay. The assay is classed as functional, cell-based. The gist of the method:
as §1

The test system of the next assay is SW480 (Homo sapiens). Kind of assay: Induction of apoptosis in human SW480 cells assessed as DNA ladder formation at IC90 concentration after 24 hrs by DNA gel electrophoresis analysis.
The next assay concerns A2780 (Homo sapiens). As to the kind of experiment: Induction of apoptosis in human A2780 cells assessed as floating cells at IC90 concentration after 24 hrs by Trypan blue exclusion test.
Assay [13] deals with A2780. Kind of assay: Induction of apoptosis in human A2780 cells assessed as floating cells at IC90 concentration after 24 hrs by Trypan blue exclusion test. The assay is classed as functional, cell-based. The procedure, abridged:
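A2780 ovarian cancer cells treated for 24 h. Floating cells are collected and scored by trypan-blue exclusion: apoptotic cells exclude the dye, necrotic cells stain blue.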

Assay [14] can be described thus: Cytotoxicity against human 518A2 cells after 96 hrs by sulforhodamine B assay. The assay is classed as functional, cell-based. Particulars: 518A2, 96 h. The procedure, abridged:
(§2)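 Human tumour cell lines in 96-well plates, exposed to test compounds for 96 h, then read by colorimetric sulforhodamine B staining. Viable cells are expressed as % of untreated controls. IC50 is taken from dose–response curves, top concentration 30 µM, as the mean of at least three independent experiments (variation generally 10%). Compounds are given as DMSO solutions or as an aqueous liposomal formulation.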

A short description of assay [15]: Cytotoxicity against human liposarcoma cells after 96 hrs by sulforhodamine B assay. The assay is classed as functional, cell-based. The gist of the method:
as §2

For assay [16], the system named is SW480. As to the kind of experiment: Induction of apoptosis in human SW480 cells assessed as DNA ladder formation at IC90 concentration after 24 hrs by DNA gel electrophoresis analysis. The assay is classed as functional, cell-based. The gist of the method: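 SW480 colon cancer cells treated for 24 h. Floating cells are collected, and DNA is analysed by gel electrophoresis for endonuclease-generated fragment laddering.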

Assay [17] in a line: Cytotoxicity against human A253 cells after 96 hrs by sulforhodamine B assay. It counts as functional, cell-based. Particulars: A253, 96 h. The gist of the method: as §2
Assay [18] deals with HCT-8. As to the kind of experiment: Cytotoxicity against human HCT8 cells after 96 hrs by sulforhodamine B assay. The assay is classed as functional, cell-based. The settings on record: HCT-8, 96 h. The gist of the method:
as §2

In assay [19] the test system is A2780. As to the kind of experiment: Cytotoxicity against human A2780 cells after 96 hrs by sulforhodamine B assay. The assay is classed as functional, cell-based. The settings on record: A2780, 96 h. The gist of the method:
as §2

In assay [20] the test system is 8505C. Kind of assay: Cytotoxicity against human 8505C cells after 96 hrs by sulforhodamine B assay. It counts as functional, cell-based. The gist of the method:
as §2

For assay [21], the system named is A-431. Kind of assay: Cytotoxicity against human A431 cells after 96 hrs by sulforhodamine B assay. It counts as functional, cell-based. Particulars: A-431, 96 h. The gist of the method: as §2
Assay [22] concerns SW480. Kind of assay: Cytotoxicity against human SW480 cells after 96 hrs by sulforhodamine B assay. The assay is classed as functional, cell-based. The settings on record: SW480, 96 h. The procedure, abridged: as §2
The test system of assay [23] is DLD-1. As to the kind of experiment: Cytotoxicity against human DLD1 cells after 96 hrs by sulforhodamine B assay. Particulars: DLD-1, 96 h. The assay is classed as functional, cell-based. The gist of the method:
as §2

For assay [24], the system named is SW-1736. As to the kind of experiment: Cytotoxicity against human SW1736 cells after 96 hrs by sulforhodamine B assay. The assay is classed as functional, cell-based. Particulars: SW-1736, 96 h. The procedure, abridged:
as §2

The test system of assay [25] is MCF7. Kind of assay: Cytotoxicity against human MCF7 cells after 96 hrs by sulforhodamine B assay. The assay is classed as functional, cell-based. Particulars: MCF7, 96 h. The gist of the method: as §2
In assay [26] the test system is FaDu. Kind of assay: Cytotoxicity against human FADU cells after 96 hrs by sulforhodamine B assay. The assay is classed as functional, cell-based. The procedure, abridged: as §2
In assay [27] the test system is A549. Kind of assay: Cytotoxicity against human A549 cells after 96 hrs by sulforhodamine B assay. The assay is classed as functional, cell-based. The settings on record: A549, 96 h. The gist of the method: as §2
In assay [28] the test system is HCT-116. Kind of assay: Cytotoxicity against human HCT116 cells after 96 hrs by sulforhodamine B assay. The assay is classed as functional, cell-based. Particulars: HCT-116, 96 h. The procedure, abridged: as §2
In assay [29] the test system is HT-29. As to the kind of experiment: Cytotoxicity against human HT-29 cells after 96 hrs by sulforhodamine B assay. It counts as functional, cell-based. The settings on record: HT-29, 96 h. The procedure, abridged:
as §2

A word on the IC50: it is the concentration that gives 50% inhibition.

The structures appear in SMILES notation. Calls of active or inactive are those of the source. The rule behind the calls is not given here.

Turning to `C=C(C)[C@@H]1CC[C@]2(C(=O)C#CC(=O)OC)CC[C@]3(C)[C@H](CC[C@@H]4[C@@]5(C)CC[C@H](OC(C)=O)C(C)(C)[C@@H]5CC[C@]43C)[C@@H]12`, the inhibition result in the assay on A549 [1], in the assay listed under Homo sapiens, in the assay with 8505C [2], with DLD-1 [3], in the assay with MCF7 [4] and in the assay on A253 was “inactive” each time. Besides, the inhibition result in the assay on FaDu [5], in the assay with HCT-116 [6], in the assay on SW480 [7], in the assay on A-431 [8], in the assay with A2780 [9] and with 518A2 was “inactive” throughout. The inhibition entry with HT-29 [10], in the assay on HCT-8 [11] and in the assay on SW-1736 [12] was “inactive” throughout.
Consider `C=C(C)[C@@H]1CC[C@]2([C@H](O)C#CC(=O)OC)CC[C@]3(C)[C@H](CC[C@@H]4[C@@]5(C)CC[C@H](OC(C)=O)C(C)(C)[C@@H]5CC[C@]43C)[C@@H]12`, for which the outcome with SW480 (Homo sapiens), in the assay on A2780 (Homo sapiens), in the assay with A2780 [13] and with SW480 [16] was Active. Also, the IC50 in [14] was 5.9 µM; in assay [15], 4.2 µM; in [17], 2.7 µM.
On to `C=C(C)[C@@H]1CC[C@]2([C@@H]3OC(=O)C=C3N(C)C)CC[C@]3(C)[C@H](CC[C@@H]4[C@@]5(C)CC[C@H](OC(C)=O)C(C)(C)[C@@H]5CC[C@]43C)[C@@H]12`, for which the result in the assay on SW480 (Homo sapiens), with A2780 (Homo sapiens), in the assay on A2780 [13] and with SW480 [16] was Active. Further, the IC50 in the assay on HCT-8 [18] came to 1.7 µM; in the assay with A2780 [19], 2.6 µM; in the assay with 8505C [20], 3.1 µM; in the assay on A-431 [21] it was 3.3 µM; in the assay with SW480 [22], 2.2 µM; in assay [14] it was 4.8 µM. In addition, the IC50 was 3.6 µM in the assay with DLD-1 [23]; 2.9 µM in the assay with SW-1736 [24]; 5.3 µM in assay [15]; 6.9 µM in the assay with MCF7 [25]; 3.8 µM in the assay on FaDu [26]; 6.1 µM in the assay with A549 [27]. In addition, the results for the IC50 (in the assay with HCT-116 [28]; in [17]; in the assay with HT-29 [29]) were 3.2 µM, 4.9 µM and 5.7 µM, respectively.
